Screening results deposited in PubChem by several laboratories.
Sampled rows, rich in hits. Any-hit rate of the full collection: about 3.1%.
Yeast growth inh = yeast BB579 growth reduction in restrictive medium. S. cerevisiae BB579 growth, OD615, 48 h. inhibition, % at 10 µM. 0.51% of 140,000 active. AID 804;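 active = inhibition above a set limit, 3 SD over the mean compound inhibition, cut at about 44% in these data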
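Test system: S. cerevisiae DeaD strain BB579 yeast; Medium: restrictive CSMM-D medium; Compound: one dose, 10 µM compound with 0.25% DMSO; Incubation: 4 h cell preincubation, 48 h compound exposure, 30 °C humidified; Signal: OD at 615 nm; Benchmarks: amphotericin B at 10 µg/mL as positive control.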
INS promoter inh = TRM-6 insulin promoter activity inhibition; TRM-6 cells, insulin promoter-eGFP reporter, imaging; reporter expression induced with tamoxifen; inhibition, % at 2 µM; 0.9% of 130,000 active; AID 1273;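 active = inhibition above the mean plus 3 SD, with well images judged a real hit on visual review, cut at about 60% in these data, passing the limit was not always enough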
Yeast lifespan up = extends the lifespan of yeast; 0.68% of 130,000 active; S. cerevisiae growth with nicotinamide, OD615; deaD strain in restrictive glucose medium; inhibition of the nicotinamide effect, % at 10 µM;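 active = inhibition above a set limit, placed 3 SD over the median of all compounds, cut at about 26% in these data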;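 also: 0% = nicotinamide-treated wells and 100% = cells grown without nicotinamide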
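Assay system: engineered S. cerevisiae DeaD replicative-lifespan strain, galactose-grown log-phase cells; medium: restrictive CSMM-D dextrose medium; also added: nicotinamide, 1.5 mM, co-present with compound; schedule: 48 h compound exposure at 30 °C, humidified; detection: absorbance at 615 nm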
Insulin prom up = MIN6 insulin promoter up-regulation | z-score at 5 µM | MIN6 insulin promoter-GFP reporter, high-content imaging; active compounds read high | AID 1625 | 0.3% of 190,000 active;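 active = z-score above 3 at 5 µM with at least 500 cells counted in the well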
RAM inhibit = inhibitors of the yeast RAM network; AID 868; S. cerevisiae dse1pr::URA3 reporter, 5-FOA growth OD615, 2 d; analog-sensitive cbk1-as2 kinase mutant strain; 1.8% of 190,000 active; inhibition, % at 50 µM;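 active = inhibition above a set limit, 3 SD over mean compound inhibition, cut at about 8.4% in these data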;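 also: 0% = DMSO-only wells with no growth and 100% = 10 µM 1-NA-PP1 full growth; inhibition rescues growth on 5-FOA so higher OD means more RAM inhibition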
* marks the source's active call; other numbers are inactive results; · = no result shown.

SMILES	Yeast growth inh	INS promoter inh	Yeast lifespan up	Insulin prom up	RAM inhibit
COc1ccc(/C=C/C(=O)c2c(O)cc(C)oc2=O)c(OC)c1	-54	-60	-8	0.04	7
Cc1[nH][nH]c(=O)c1N=Nc1ccccc1Cl	·	·	·	-0.23	·
CCOC(=O)c1cc(-c2ccccc2)sc1NC(=O)CSc1nnnn1C	-92	·	-8	·	8.4*
CCNS(=O)(=O)c1ccc(CCC(=O)Nc2ccccc2)cc1	·	-21	·	-0.52	2
COc1cc2[nH]c(=S)nc(NCCC(C)C)c2cc1OC	·	83*	·	-1.1	1
Cc1cc(C)cc(N(CCC(=O)O)S(=O)(=O)c2ccc3ccccc3c2)c1	-30	-40	33*	0.1	5
c1ccc(-c2nc(NCc3ccco3)c3oc4ccccc4c3n2)cc1	-51	-14	-8	-0.78	11*
CS(=O)(=O)N1CCN(C(=O)c2ccccc2F)CC1	50*	28	-7	-0.73	1
O=C(CN1CCN(C(c2ccccc2)c2ccccc2)CC1)NC(=O)NCc1ccco1	-64	-13	-29	-3.2	2
Cc1ccc(S(=O)(=O)Nc2nc3ccccc3nc2NCC2CCCO2)cc1C (configuration not stated)	·	·	·	0.08	·
Cc1cccc(NC(=O)CN(c2ccc(F)cc2)S(C)(=O)=O)c1	·	·	·	-1.6	-1
COCC1CCN(Cc2cn(-c3ccccc3F)nc2-c2cc(C)sc2C)CC1	·	·	·	-0.37	0
CCOC(=O)c1nn(-c2ccccc2)c2nnc(Cc3ccc(C)cc3)c(=O)n12	-17	77*	10	0.05	0
COc1ccc(-c2noc(CSc3nnc(-c4ccncc4)n3-c3ccc(F)cc3)n2)cc1OC	-50	16	148*	0.02	0
CCCCn1c(/N=C/c2ccccc2NS(=O)(=O)c2ccc(C)cc2)nc2ccccc21	-38	·	68*	0.22	0
C=CCC(c1ccccc1)N(C(C)=O)c1ccco1 (configuration not stated)	·	·	·	3.6*	4
Cc1cccc(COCC(Cc2ccccc2)N2CCN(C(=O)c3cccc(C)c3)CCC2=O)c1 (configuration not stated)	-42	-30	13	-0.33	4
O=C1NC(=S)N/C1=C\C=C\c1ccccc1	·	·	·	-0.22	·
CCC(=NCc1ccccc1)C1=C(O)C(C(=O)OC)C(C)(C)CC1=O (configuration not stated)	-38	-36	11	-0.38	0
Cc1[nH]oc(=O)c1N=Nc1ccccc1	22	19	32*	-0.12	-1
CCc1ccc(-n2c(SCc3c(C)noc3C)nnc2-c2ccncc2)cc1	-3	-33	-3	-0.02	0
O=C(O)c1cc(N/N=C/C=C/c2ccccc2[N+](=O)[O-])ccc1Cl	·	·	·	-0.49	·
CC(C)N(Cc1nc(-c2ccccc2)no1)S(=O)(=O)c1ccccc1	-1	·	-7	-0.26	5
CCCCCCC1CC(=O)NC(=S)N1 (configuration not stated)	·	-27	·	0.46	0
CCOC(=O)c1cccc(NC(=O)CSc2nnnn2C)c1	-39	-18	-17	0.65	1
SMILES	Yeast growth inh	INS promoter inh	Yeast lifespan up	Insulin prom up	RAM inhibit
Cc1oc2cc([N+](=O)[O-])c(O)c([N+](=O)[O-])c2c1C(=O)c1ccc(Cl)cc1	·	·	·	1.1	·
NC(=S)N1CCCc2ccccc21	·	·	·	-0.29	·
CCC(C)(C)n1nnnc1C(c1cc2cc(C)cc(C)c2[nH]c1=O)N1CCCC1 (configuration not stated)	-22	-15	7	-0.03	0
CCOc1ccccc1-n1nnnc1SCc1nc2ccccc2s1	-65	·	12	0.69	9.9*
O=C(NS(=O)(=O)Oc1ccc(Cl)cc1)OC[C@@H]1CCCN2CCCC[C@H]12	9	23	3	0.64	0
O=C(CCSc1nnc2scc(-c3ccccc3)n12)NCc1ccc2c(c1)OCO2	-46	-21	-1	1.8	10*
Cc1ccc(OCC(=O)NC(=S)Nc2ccc(Br)cn2)cc1C	·	·	·	0.09	9.5*
Cc1c(Cl)cccc1N=Cc1ccc([N+](=O)[O-])s1	57*	·	-30	-0.79	-2
COc1cc(-c2nnc(-c3cc(OC)c(OC)c(OC)c3)o2)cc(OC)c1OC	-35	14	·	-0.35	5
COc1ccc(C2=NC(=O)/C(=C\c3cc(OC)c(OC)c(OC)c3)O2)cc1	-37	-20	4	3*	3
Clc1cncc(Cl)c1N/N=C/c1ccncc1	-57	62*	-5	-0.24	0
COc1cc([N+](=O)[O-])ccc1NC(=O)CCCOc1ccccc1	-35	-58	-9	0.52	2
CCOC(=O)c1sc(NC(=O)c2cccc(S(=O)(=O)N3CCc4ccccc43)c2)c(C#N)c1C	·	·	·	-1.7	·
Cc1noc(/C=C/c2ccc(-c3ccccc3Cl)o2)c1[N+](=O)[O-]	-37	·	-5	·	8.9*
COC(=O)c1ccccc1NC(=O)C1CC(=O)N(c2ccc(F)cc2)C1 (configuration not stated)	-11	71*	-18	1.5	1
COc1cc(/C=C/C(=O)OCC(=O)Nc2ccc(NC(C)=O)cc2)cc(S(=O)(=O)N2CCc3ccccc32)c1OC	·	·	·	-0.96	10*
COc1cc(/C=C/C(=O)OCC(=O)NC2CC2)cc(S(=O)(=O)N2CCc3ccccc32)c1OC	·	5	·	-0.15	0
C=C(C)CNC(=S)N/N=C/C1=CCC2CC1C2(C)C (configuration not stated)	-26	·	1	-0.41	7
O=C(OCc1cccc(F)c1)c1ccc2c(=O)n3c(nc2c1)CCC3	·	·	·	0.46	·
CCc1cc(C(=O)c2ccc(C)cc2)c(NC(=O)CCl)s1	-46	3	-1	-0.28	9.2*
Cc1ccc(CSc2ncnc3c2cnn3-c2ccc(C)cc2)cc1	-28	-3	4	1.4	9.5*
CCOC(=O)C1=C(c2ccccc2)NC(SCC)=C(C#N)C1c1cccnc1 (configuration not stated)	-36	-63	-15	·	0
CC(=O)c1c(C)n(C)c2ccc(OC(=O)c3ccc([N+](=O)[O-])cc3)cc12	·	·	·	0.8	5
O=S(=O)(c1ccccc1Oc1ccc(Cl)cc1Cl)N1CCCCC1	·	·	·	0.07	·
COc1ccc(Nc2nnc(SCC3CCCO3)s2)cc1 (configuration not stated)	·	·	·	-0.29	0
SMILES	Yeast growth inh	INS promoter inh	Yeast lifespan up	Insulin prom up	RAM inhibit
O=C(O)c1cc2c(s1)-c1ccccc1CC2	45*	-22	-7	0.89	0
CC(C)C(NC(=O)C12CC3CC(CC(C3)C1)C2)C(=O)N/N=C/C1=C(N2CCOCC2)C(=C\c2cccc([N+](=O)[O-])c2)/CC1 (configuration not stated)	-29	-2	1	-0.18	9.6*
O=[N+]([O-])c1ccc(Cl)c(S(=O)(=O)N2CCCCCC2)c1	57*	-16	5	-0.25	1
O=C(Nc1ccc(F)cc1F)c1sccc1SCc1cccc(C(F)(F)F)c1	-28	-2	-4	·	2
COc1cccc(C2CC(c3ccc(NS(C)(=O)=O)cc3)=NN2C(=O)c2ccccc2)c1OC (configuration not stated)	·	0	·	·	2
COCCNC(=O)CCCn1c(=O)c2cc(OC)c(OC)cc2n(CC(=O)NCCC2=CCCCC2)c1=O	·	75*	·	-0.5	3
